Measurements published in PMC3433230 (Journal of biomolecular screening, 2009).
Values belong to the compound of their own block, whether it stands above or below them.

Tests used:
RBL-2H3 cells [1] = experiment: Live cell microscopy of RBL-2H3 cells; type: cell-based, Rat; details: 10 μM; for cell shape changes in response to ligand-mediated activation: 1 μg/ml DNP/BSA, IgE primed cells
RBL-2H3 cells [2] = experiment: β-Hexosaminidase secretion measurements in RBL-2H3 cells; type: cell-based, Rat
Procedure, shortened: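 RBL-2H3 cells are primed overnight with IgE, washed and incubated 1 h with test compound in Tyrode's buffer. Supernatant is sampled for spontaneous β-hexosaminidase release. Cells are then activated with DNP/BSA (0.1 μg/ml) for 30 min at 37°C. Release is expressed as percent of total enzyme from Triton X-100-lysed cells.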

NIH 3T3 fibroblasts = NIH 3T3 fibroblasts ref 30; cited from earlier work
[3] = tested on: Cdc42wt, Rac1wt, Rac1Q61L, Rab2 wt, Rab7wt, and H-Ras wt (GST-GTPases); experiment: Multiplexed primary screen, flow cytometry bead-based BODIPY-FL-GTP binding; details: 10 μM compound, 100 nM BODIPY-FL-GTP, 1 mM EDTA
Procedure, shortened: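 Each GST-GTPase (1 μM) is loaded overnight at 4°C onto its own red-intensity GSH-bead set. Beads are washed in NP-HPSE with 0.1% BSA and 1 mM DTT, then pooled, about 2000 beads per GTPase per well. Test compound is added at 10 μM (1% DMSO), with BODIPY-FL-GTP from a 200 nM stock. Plates rotate 40–45 min at 4°C and are read by HyperCyt flow cytometry. FL8 identifies bead sets; median FL1 (530 nm) gives binding. Hits exceed 20% change from baseline. Controls are DMSO and 0.5 mM unlabelled GTP.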

Cdc42 = Cdc42 (Homo sapiens, UniProt P60953); experiment: Dose response of BODIPY-FL-GTP binding, 1 mM EDTA
Cdc42, sequence (P60953 whole entry): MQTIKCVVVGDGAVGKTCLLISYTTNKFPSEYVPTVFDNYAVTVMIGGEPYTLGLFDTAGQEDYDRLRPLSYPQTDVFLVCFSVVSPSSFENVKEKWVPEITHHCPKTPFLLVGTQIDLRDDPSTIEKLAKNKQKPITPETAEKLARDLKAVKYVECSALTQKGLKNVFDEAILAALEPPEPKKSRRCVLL
Procedure, shortened: (§1)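 GST-GTPases are coupled overnight at 4°C to colour-coded GSH-beads at 1 μM each. Beads are run as a multiplex (Rab7 wt, Rab2 wt, H-Ras wt, H-RasG12V, Cdc42 wt, Cdc42Q61L). […] Buffer contains 1 mM EDTA. Test compound is a 9-point 1:3 series, final 10 nM–100 μM. Binding of 100 nM (final) BODIPY-FL-GTP is read by flow cytometry, in triplicate.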

[4] = tested on: Rac1 wt, Rac1Q61L, Rac2 wt, RhoA wt and RhoAL63, Cdc42 wt, Cdc42Q61L and Ral wt; experiment: Eight-plex dose response of BODIPY-FL-GTP binding, 1 mM MgCl2; details: 1 mM MgCl2, 100 nM BODIPY-FL-GTP
Procedure, shortened: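 Buffer is NP-HPS with 1 mM MgCl2. Binding of 100 nM BODIPY-FL-GTP is measured by flow cytometry with or without a 9-point 1:3 test-compound series (final 10 nM–100 μM). Each series is run in triplicate.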

Rac1 [5] = biological target: T1, Rac1 (Mus musculus, UniProt P63001); experiment: G-LISA assay for active Rac in Swiss 3T3 cells; type: cell-based; details: for blocking EGF-stimulated Rac activation: concentrations of 1 μM or less
H-Ras and Rab proteins = experiment: Dose response of BODIPY-FL-GTP binding, 1 mM EDTA; details: 10^−4 M compound
Procedure, shortened: as §1

Wild-type GST-Cdc42 = Wild-type GST-Cdc42 (Homo sapiens, UniProt P60953); experiment: Real-time GTP-binding kinetic assay by flow cytometry
Wild-type GST-Cdc42, sequence (P60953 whole entry): as above
Procedure, shortened: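 GST-Cdc42 wt (4 μM) is bound to GSH-beads overnight at 4°C. Nucleotide is stripped with 10 mM EDTA for 20 min at 30°C, then beads are washed and resuspended in NP-HPS with 1 mM EDTA, 1 mM DTT and 0.1% BSA. Beads are preincubated 2 min with 1% DMSO or 10 μM test compound. Ice-cold BODIPY-FL-GTP (6.5–200 nM) is added, and association is followed 3 min by kinetic-mode flow cytometry (n=4). Bound signal at 3 min versus GTP concentration is curve-fitted.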

Rac1 [6] = biological target: T1, Rac1; experiment: Rac activation assay; type: cell-based
Procedure, shortened: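 Swiss 3T3 cells are serum-starved overnight, then treated 20–30 min with 1% DMSO or 10 μM test compound. Some cells are then given 10 ng/ml EGF for 2 min; EGF alone is the positive control.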

GST-Rac1 = GST-Rac1 (Homo sapiens, UniProt P63000); experiment: In vitro bead based assay of Rac1 binding to fluorescent GTP; details: 10 μM compound, 100 nM fluorescent GTP
RBL-2H3 cells [7] = experiment: Rhodamine-phalloidin staining and confocal microscopy of RBL-2H3 cells; type: cell-based, Rat; details: 10 μM, DNP/BSA 1 μg/ml
Procedure, shortened: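 RBL-2H3 cells on coverslips are cultured overnight with or without 10 μM test compound; stimulated cells get 1 μg/ml DNP-BSA for 30 min. Cells are fixed in 3% paraformaldehyde, permeabilised 5 min in 0.1% Triton X-100, blocked 1 h in 1% BSA and stained 1 h with rhodamine-phalloidin, all at room temperature. Confocal x-y and x-z views are collected.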

Swiss 3T3 cells = experiment: Stress fiber formation in EGF treated Swiss 3T3 cells; type: cell-based; details: 10 μM, 30 min pre-treatment, 10 ng/ml EGF
Procedure, shortened: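 Quiescent, serum-starved Swiss 3T3 fibroblasts are treated 30 min with 10 μM test compound or DMSO, then stimulated with 10 ng/ml EGF for 2 min. Cells are imaged for actin stress fibres.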

[8] = 10 μM inhibitor, 6.5–200 nM BODIPY-GTP

SMILES: O=c1cc(CN2CCOCC2)occ1OCCCCCSc1ccnc2cc(C(F)(F)F)ccc12 [EHT1864, reference compound]
- cell shape changes in response to ligand-mediated activation (RBL-2H3 cells [1]): failed to inhibit
- inhibition of β-hexosaminidase secretion in response to ligand-stimulation (RBL-2H3 cells [2]; 10 μM): failed to inhibit
- lamellipodia formation following platelet derived growth factor stimulation (NIH 3T3 fibroblasts): blocked

- effect on BODIPY-FL-GTP binding to the tested GTPases, primary screen [3]: Cdc42 specific inhibitor
- EC50 (Cdc42): ~2000 nM
- effect on BODIPY-FL-GTP binding in the presence of Mg2+ [4]: specific for Cdc42
SMILES: NS(=O)(=O)c1ccc(N2N=C(c3ccccc3)CC2c2ccccc2)cc1 (centres unmarked) [MLS000573151, 4-[3,5-di(phenyl)-4,5-dihydropyrazol-1-yl]benzenesulfonamide]

SMILES: CCN(CC)CCCC(C)Nc1nc(C)cc(Nc2ccc3nc(C)cc(N)c3c2)n1 (centres unmarked) [NSC23766, reference compound]
- blocking EGF-stimulated Rac activation (Rac1 [5]): Neither compound was effective
- inhibition of EGF stimulated activation of Rac1 (Rac1 [5]; doses up to 50 μM): more modest inhibition
- cell shape changes in response to ligand-mediated activation (RBL-2H3 cells [1]): failed to inhibit
- toxicity to RBL-2H3 cells (RBL-2H3 cells [2]; 50 μM): toxic
- spontaneous β-hexosaminidase release (RBL-2H3 cells [2]; 50 μM (Fig. 7A), 1 h): extensive

- effect on BODIPY-FL-GTP binding to the tested GTPases, primary screen [3]: inhibitory effect
- inhibition of BODIPY-FL-GTP binding (H-Ras and Rab proteins): < 20%
- effect on Bmax of GTP-binding (Wild-type GST-Cdc42; [8]): decreased
- effect on affinity of GTP to wild type Cdc42 (Wild-type GST-Cdc42; [8]): remained constant
- reversibility of activity (Wild-type GST-Cdc42; data not shown): not reversible
- growth factor induced activation of Rac1 (Rac1 [6]; 10 μM pretreatment, 10 ng/ml EGF for 2 min): completely inhibited
- low level of active Rac1 in serum starved cells (Rac1 [6]; 10 μM, 30 min pretreatment, no EGF): completely abolished
- inhibition of BODIPY-FL-GTP binding to GST-Rac1 (GST-Rac1): similar
- inhibition of EGF stimulated activation of Rac1 (Rac1 [5]; 3–10 μM, 1 h, then 10 ng/ml EGF 2 min): effectively inhibited
- blocking EGF-stimulated Rac activation (Rac1 [5]): Neither compound was effective
- spontaneous β-hexosaminidase secretion, absence of ligand stimulation (RBL-2H3 cells [2]; 10 μM, 1 h): no β-hexosaminidase secretion
SMILES: O=C(C#Cc1ccccc1)c1cccc([N+](=O)[O-])c1 [MLS000532223, 1-(3-nitrophenyl)-3-phenyl-2-propyn-1-one]
- effect on BODIPY-FL-GTP binding in the presence of Mg2+ [4]: inhibited the activity of all tested GTPases of the Rho and Ral families
- cell shape and F-actin after cross-linking of IgE receptors (RBL-2H3 cells [7]): failed to flatten
- formation of stress fibers upon EGF stimulation (Swiss 3T3 cells): completely inhibited
- cell shape changes in response to ligand-mediated activation (RBL-2H3 cells [1]): completely abrogated
- morphology of resting cells (RBL-2H3 cells [1]; no ligand): no change in morphology
- toxicity to cells (RBL-2H3 cells [2]; 10 μM): not toxic
- reduction of β-hexosaminidase secretion in ligand-stimulated cells (RBL-2H3 cells [2]; 10 μM, DNP/BSA): 50%
